Test results from ChEMBL document CHEMBL1148339, “Synthesis, structure-activity relationships, and drug resistance of beta-d-3'-fluoro-2',3'-unsaturated nucleosides as anti-HIV Agents” (J Med Chem, 2004).

Biological target: T1, Adenosine deaminase (Bos taurus) (UniProt P56658)
T1 sequence (whole entry): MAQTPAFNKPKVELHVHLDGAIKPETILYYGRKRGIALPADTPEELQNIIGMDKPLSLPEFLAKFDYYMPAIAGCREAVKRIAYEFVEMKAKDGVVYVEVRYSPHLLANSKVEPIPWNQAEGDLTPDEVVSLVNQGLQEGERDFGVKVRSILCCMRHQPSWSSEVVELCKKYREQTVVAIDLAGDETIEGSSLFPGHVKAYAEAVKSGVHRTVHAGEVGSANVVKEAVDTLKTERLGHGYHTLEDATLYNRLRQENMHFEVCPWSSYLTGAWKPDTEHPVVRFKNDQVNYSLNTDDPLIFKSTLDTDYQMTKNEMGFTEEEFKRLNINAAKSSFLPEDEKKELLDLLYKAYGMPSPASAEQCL
Assay: Kcat/KM of compound against adenosine deaminase (ADA) was determined
How it was run: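 Deamination by calf intestinal mucosa adenosine deaminase (0.15 units, MW 33 000, in 2 mL) in phosphate buffer pH 7.4 at 25 °C, substrate 15–100 μM, monitored by UV at 265 nm. Initial rates from graphical fitting of concentration vs time; Vmax and KM from Lineweaver–Burk plot, kcat calculated from enzyme amount.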

k cat/Km: 3.1e+06 M⁻¹ s⁻¹
Compound: Nc1ncnc2c1ncn2[C@@H]1O[C@H](CO)[C@@H](O)[C@H]1O
